Experimental data from different studies.
Each line is one published result; the experiments were not run side by side.
Target: Casein kinase I isoform alpha (CSNK1A1, Homo sapiens, UniProt P48729)
One construct used (P48729 1-304): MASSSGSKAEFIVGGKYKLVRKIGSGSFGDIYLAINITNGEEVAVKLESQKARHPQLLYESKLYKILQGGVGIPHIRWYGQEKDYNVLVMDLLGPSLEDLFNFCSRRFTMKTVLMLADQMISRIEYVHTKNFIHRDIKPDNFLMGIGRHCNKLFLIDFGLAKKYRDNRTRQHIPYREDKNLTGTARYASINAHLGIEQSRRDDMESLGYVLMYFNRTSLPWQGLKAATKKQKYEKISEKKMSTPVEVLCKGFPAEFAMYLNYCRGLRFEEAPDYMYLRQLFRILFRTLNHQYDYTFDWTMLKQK

| SMILES | observed | mode | technique | tested at | measurement | result |
| --- | --- | --- | --- | --- | --- | --- |
| COc1ccc2[nH]c3c4[nH]c5ccc(OC)cc5c4c4c(c3c2c1)C(=O)NC4=O | binding | – | – | 1 µM | remaining binding | 62% |
| Cc1cc(O)c(-c2ccc([C@@H](C)CN(C)C)cc2)c2c1[nH]c(=O)c1sccc12 | enzyme activity | inhibitor | – | 0.1 µM | inhibition | 6.33% |
| c1cc(-c2cnn3cc(-c4ccc(OCCN5CCCCC5)cc4)cnc23)ccn1 | binding | – | SPR | – | kon | 2.49e+09 M⁻¹ s⁻¹ |
| CCCCC(=O)Nc1ccc(-c2ccc3ncn(CCC)c(=O)c3c2)cn1 | binding | – | competition with immobilised ligand | 0.5 µM | remaining binding | 89% |
| CC#CC(=O)N1CCC[C@H]1c1nc(-c2ccc(C(=O)Nc3ccccn3)cc2)c2c(N)nccn12 | enzyme activity | inhibitor | – | 1 µM | inhibition | 21% |
| C1=C/COCc2cc(ccc2OCCN2CCCC2)Nc2nccc(n2)-c2cccc(c2)COC/1 | binding | – | – | 0.1 µM | remaining binding | 85% |
| COc1ccc2oc(-c3ccc4nc(N)oc4c3)c/c(=N\c3ccccc3NC(=O)CCN)c2c1 | binding | – | – | 1 µM | remaining binding | 102% |
| CC(C)S(=O)(=O)c1ccc2nccc(Nc3ccc4sc(C5CCCC5)nc4c3)c2c1 | enzyme activity | inhibitor | – | 1 µM | activity vs control | 103% |
| CO[C@@H]1[C@H](N(C)C(=O)c2ccccc2)C[C@H]2O[C@]1(C)n1c3ccccc3c3c4c(c5c6ccccc6n2c5c31)C(=O)NC4 | enzyme activity | inhibitor | – | 1 µM | inhibition | 33% |
| C[C@H]1CC[C@H](n2c3cnccc3c3cnc(Nc4ccc5c(n4)CCN(C(=O)CO)C5)nc32)CC1 | cell-free assay | – | – | 1 µM | remaining signal | 94% |
| c1cc(Nc2cc(C3CC3)n[nH]2)nc(Nc2ccc3nc[nH]c3c2)n1 | binding | – | SPR | – | kon | 5.43e+08 M⁻¹ s⁻¹ |
